Where only a bound is given, the exact number is not on record here.

The source of these data is ChEMBL document CHEMBL1125570 (J Med Chem, 1992).

In assay [1] the target is T1, Serotonin 2 (5-HT2) receptor (Rattus norvegicus, UniProt P30994+P08909+P14842). Put plainly: Inhibitory activity against 5-hydroxytryptamine 2 receptor. Type of assay: protein assay. The procedure, abridged: (§1)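 Male Sprague-Dawley rat (200–250 g) frontal cortex membranes in 50 mM Tris·HCl/0.5 mM EDTA/10 mM MgCl2, pH 7.4, plus 0.1% ascorbate and 10⁻⁵ M pargyline. […] Nonspecific binding defined by 1.0 μM cinanserin. Run in triplicate, 15 min at 37 °C, then filtration. Ki = IC50/(1 + D*/KD*).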

Assay [2] addresses T2, Serotonin 2 (5-HT2) receptor (Rattus norvegicus) (UniProt P30994+P08909+P14842). The experiment in a line: Selectivity ratio for 5-HT1C compared to 5-HT2 receptors. Type of assay: protein assay. The procedure, abridged: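 Ratio of 5-HT1C Ki over 5-HT2 Ki. Both come from rat frontal cortex competition assays run in triplicate for 15 min at 37 °C. The 5-HT1C assay used 1 nM [3H]mesulergine with 100 nM spiperone present. […] Ki values were derived from IC50 by Cheng–Prusoff.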

Assay [3] has as its target T3, 5-hydroxytryptamine receptor 2C (Rattus norvegicus, UniProt P08909).
T3 sequence (P08909 whole entry): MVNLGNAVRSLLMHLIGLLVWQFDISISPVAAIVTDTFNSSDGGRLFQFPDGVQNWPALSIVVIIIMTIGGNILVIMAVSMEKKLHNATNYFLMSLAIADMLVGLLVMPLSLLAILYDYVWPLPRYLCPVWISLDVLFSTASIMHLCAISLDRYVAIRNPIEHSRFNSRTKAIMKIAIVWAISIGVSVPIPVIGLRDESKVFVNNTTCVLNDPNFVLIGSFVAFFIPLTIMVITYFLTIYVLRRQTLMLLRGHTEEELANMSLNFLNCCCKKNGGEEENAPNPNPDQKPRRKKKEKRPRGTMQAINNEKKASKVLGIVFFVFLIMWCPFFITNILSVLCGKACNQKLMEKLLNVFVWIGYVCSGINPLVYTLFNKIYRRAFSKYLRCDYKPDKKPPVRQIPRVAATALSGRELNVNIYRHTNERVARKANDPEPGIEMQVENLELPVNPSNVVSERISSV
The experiment in a line: Binding affinity against 5-hydroxytryptamine 1C receptor in rat using [3H]mesulergine as radioligand. In outline: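 Rat frontal cortex homogenate (male Sprague-Dawley, 200–250 g), washed in 50 mM Tris·HCl, 0.5 mM EDTA, 10 mM MgCl2, pH 7.4, with 0.1% ascorbate and 10⁻⁵ M pargyline. 10 mg wet tissue, 1 nM [3H]mesulergine, 100 nM spiperone to block 5-HT2 sites, nonspecific binding with 1.0 μM mianserin. Incubated 15 min at 37 °C, triplicates, filtration. Ki from IC50 via Cheng–Prusoff.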

The target in assay [4] is Serotonin 2 (5-HT2) receptor (Rattus norvegicus, UniProt P14842). The experiment in a line: Binding affinity against 5-hydroxytryptamine 2 receptor in rat using [3H]ketanserin as radioligand. The procedure, abridged:
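Male Sprague-Dawley rat (200–250 g) frontal cortex membranes in 50 mM Tris·HCl/0.5 mM EDTA/10 mM MgCl2, pH 7.4, plus 0.1% ascorbate and 10⁻⁵ M pargyline. Nonspecific binding defined by 1.0 μM cinanserin. Run in triplicate, 15 min at 37 °C, then filtration. Ki = IC50/(1 + D*/KD*).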

Assay [5] addresses T1, Serotonin 2 (5-HT2) receptor. Put plainly: Inhibitory constant against 5-hydroxytryptamine 2 receptor. Type of assay: protein assay. In outline:
as §1

The target is the same in assay [6]. Put plainly: Binding affinity against 5-Hydroxy tryptamine 2 (5-hydroxytryptamine 2)receptor. Type of assay: protein assay.
For assay [7], the target named is T3, 5-hydroxytryptamine receptor 2C. Put plainly: Binding affinity against 5-hydroxytryptamine 1C receptor.
Assay [8] concerns the target T2, Serotonin 2 (5-HT2) receptor (Rattus norvegicus). The experiment in a line: Selectivity for 5-HT1C and 5-HT2 receptors, ratio of Ki. It is filed as protein assay. In outline:
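Both come from rat frontal cortex competition assays run in triplicate for 15 min at 37 °C. The 5-HT1C assay used 1 nM [3H]mesulergine with 100 nM spiperone present. Ki values were derived from IC50 by Cheng–Prusoff.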

T2 sequence (P14842 whole entry, looked up, one chain of several): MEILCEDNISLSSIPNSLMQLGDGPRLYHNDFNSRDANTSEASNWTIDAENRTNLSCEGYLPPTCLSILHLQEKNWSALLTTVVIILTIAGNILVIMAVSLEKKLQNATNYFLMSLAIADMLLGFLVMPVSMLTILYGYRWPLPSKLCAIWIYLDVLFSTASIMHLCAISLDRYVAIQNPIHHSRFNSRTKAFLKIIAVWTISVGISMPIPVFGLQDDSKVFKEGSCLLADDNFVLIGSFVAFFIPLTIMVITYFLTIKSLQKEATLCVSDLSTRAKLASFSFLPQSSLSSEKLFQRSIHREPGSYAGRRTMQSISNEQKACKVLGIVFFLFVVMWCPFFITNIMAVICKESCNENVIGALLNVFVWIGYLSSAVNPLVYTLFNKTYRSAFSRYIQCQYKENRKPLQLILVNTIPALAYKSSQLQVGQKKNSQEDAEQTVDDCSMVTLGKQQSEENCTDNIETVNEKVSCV
T2 sequence (P30994 whole entry, looked up, one chain of several): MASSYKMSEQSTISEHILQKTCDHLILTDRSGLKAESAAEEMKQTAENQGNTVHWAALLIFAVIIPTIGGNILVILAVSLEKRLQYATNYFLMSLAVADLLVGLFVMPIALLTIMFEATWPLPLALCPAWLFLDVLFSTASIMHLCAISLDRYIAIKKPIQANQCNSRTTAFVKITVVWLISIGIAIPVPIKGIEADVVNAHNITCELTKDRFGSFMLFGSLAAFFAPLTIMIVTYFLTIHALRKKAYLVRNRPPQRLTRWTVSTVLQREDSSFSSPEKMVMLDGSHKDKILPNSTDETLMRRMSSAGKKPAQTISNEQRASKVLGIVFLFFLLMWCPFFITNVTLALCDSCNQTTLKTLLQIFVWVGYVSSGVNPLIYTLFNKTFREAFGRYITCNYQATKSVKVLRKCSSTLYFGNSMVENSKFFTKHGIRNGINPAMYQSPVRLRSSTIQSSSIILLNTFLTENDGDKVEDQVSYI

Compound `CN1CCN(C2CC(c3ccc(F)cc3)c3ccccc32)CC1` (single isomer, unassigned; (+)) showed a half-inhibitory concentration (IC50) in assay [1] of 4.9 nM.
In the case of `O=C(O)C(=O)O.O=C(c1ccc(F)cc1)C1CCN(CCCCCc2ccccc2)CC1`, the Ratio in assay [2] amounted to 40. In addition, the Ki in assay [3] is 420 nM; in assay [4], 10 nM.
As for `CN(C)CCn1c(=O)[nH]c2ccccc2c1=O`, the Ki in assay [3] and in assay [4] was above 10000 nM each time.
On to `c1ccc(CN2CCNCC2)cc1`, for which the Ki in assay [3] and in assay [4] was above 10000 nM in each case.
Regarding `CN(CCCc1ccccc1)CCn1c(=O)[nH]c2ccccc2c1=O.O=C(O)C(=O)O`, in assay [2], the Ratio came to 2. In addition, the Ki in assay [3] was determined as 1390 nM; in assay [4], 640 nM.
Consider `O=C(O)/C=C\C(=O)O.O=c1[nH]c2ccccc2c(=O)n1CCN1CCC(Cc2ccccc2)CC1`, for which the Ratio in assay [2] was found to be 30. In addition, the Ki in assay [3] was 970 nM; in assay [4], 32 nM.
Consider `CN1CCN(C(=O)c2ccc(F)cc2)CC1`, for which the Ki in assay [3] and in assay [4] was above 10000 nM each time.
With `Cl.O=c1[nH]c2ccccc2c(=O)n1CCN1CCCCC1`, the Ki in assay [3] and in assay [4] was above 10000 nM in each case.
With `O=C(c1ccccc1)N1CCNCC1`, the Ki in assay [3] and in assay [4] was above 10000 nM throughout.
Consider `CN1CCC(C(=O)c2ccc(F)cc2)CC1`, for which the Ratio in assay [2] came to 12. For the same compound, the Ki in assay [3] came to 1510 nM; in assay [4] it was 125 nM.
Consider `O=C(O)/C=C\C(=O)O.O=C(c1ccccc1)C1CCN(CCn2c(=O)[nH]c3ccccc3c2=O)CC1`, for which the Ratio in assay [2] was found to be 115. Also, the Ki in assay [3] came out at 760 nM; in assay [4], 6.5 nM.
Consider `O=C(O)/C=C\C(=O)O.O=c1[nH]c2ccccc2c(=O)n1CCNCCCc1ccccc1`, for which the Ratio in assay [2] was above 10. For the same compound, the values for the Ki in assay [3] and in assay [4] were above 10000 nM and 660 nM, respectively.
For `O=C(c1ccc(F)cc1)C1CCN(CCn2c(=O)[nH]c3ccccc3c2=O)CC1` [KETANSERIN], in assay [3], the Ki was 50 nM.
In the case of `OC(c1ccccc1)C1CCN(CCc2ccccc2)CC1` (configuration not stated) [GLEMANSERIN], the Ki in assay [5] was determined as 12.5 nM. In other words, the double-digit nanomolar range.
With `O=C(O)C(=O)O.O=C(c1ccc(F)cc1)C1CCN(CCCc2ccccc2)CC1`, the Ratio in assay [2] stood at 60. Besides, the Ki was 940 nM in assay [3] and 16 nM in assay [4].
In assay [1], `OC(c1ccccc1)C1CCN(CCc2ccc(F)cc2)CC1` (configuration not stated) returned an IC50 of 0.9 nM.
Take `CCN1CCC(C(O)c2ccc(F)cc2)CC1.O=C(O)/C=C\C(=O)O` (configuration not stated): the Ki in assay [3] and in assay [4] was above 10000 nM in each case.
For the compound `CN1CCN(CCn2c(=O)[nH]c3ccccc3c2=O)CC1.Cl.Cl`, the Ki in assay [3] and in assay [4] was above 10000 nM throughout.
As to `O=C(O)C(=O)O.O=C(c1ccc(F)cc1)C1CCN(CCc2ccccc2)CC1`, the Ratio in assay [2] came out at 15. The values for the Ki in assay [3] and in assay [4] were 145 nM and 8.5 nM, respectively.
Turning to `O=C(O)C(=O)O.O=c1[nH]c2ccccc2c(=O)n1CCN1CCC(C(O)c2ccccc2)CC1` (configuration not stated), the Ratio in assay [2] was above 15. Moreover, the Ki in assay [3] is above 10000 nM; in assay [4], 655 nM.
The like results for `O=C(O)C(=O)O.O=C(c1ccc(F)cc1)C1CCN(CCCCc2ccccc2)CC1` were, in that order, 120, 620 nM and 5.3 nM.
On to `CN1CCN(Cc2ccc(F)cc2)CC1.Cl.Cl`, for which the Ki in assay [3] and in assay [4] was above 10000 nM each time.
`O=C(O)C(=O)O.O=c1[nH]c2ccccc2c(=O)n1CCN1CCC(Cc2ccc(F)cc2)CC1`: the Ratio in assay [2] came to 17. Besides, the Ki turned out to be 200 nM in assay [3] and 12 nM in assay [4].
Take `c1ccc(CC2CCNCC2)cc1`: the Ki in assay [6] and in assay [7] was above 10000 nM each time.
For the compound `O=C(O)C(=O)O.O=C(c1ccc(F)cc1)C1CCN(Cc2ccccc2)CC1`, the Ratio in assay [2] came out at 120. The Ki came out at 3000 nM in assay [3] and 25 nM in assay [4].
Taken in the same sequence, the figures for `O=C(O)/C=C\C(=O)O.O=c1[nH]c2ccccc2c(=O)n1CCNCCCCc1ccccc1` were above 50, above 10000 nM and 180 nM.
Regarding `O=C(c1ccc(F)cc1)C1CCNCC1`, the Ratio in assay [2] was 2. Besides, the Ki in assay [3] was found to be 1100 nM; in assay [4], 430 nM.
`O=C1NCCN1CCN1CCN(C2CC(c3ccc(F)cc3)c3ccccc32)CC1` (configuration not stated) displayed a concentration for half-maximal inhibition (IC50) in assay [1] of 3.4 nM.
Turning to `O=C(NCCN1CCC(C(=O)c2ccc(F)cc2)CC1)Nc1ccccc1.O=C(O)C(=O)O`, in assay [2], the Ratio turned out to be 50. The Ki amounted to 200 nM in assay [3] and 4.3 nM in assay [4].
On to `CCN1CCC(C(=O)c2ccc(F)cc2)CC1`, for which, in assay [2], the Ratio came to 12. Further, the results for the Ki in assay [3] and in assay [4] were 3160 nM and 260 nM, respectively.
Take `CN1CCC(Cc2ccccc2)CC1.Cl`: the inhibitory constant (Ki) was 3870 nM in assay [6] and above 10000 nM in assay [7]. The Ki ratio in assay [8] is above 2.
On to `O=C(NCCN1CCC(C(=O)c2ccc(F)cc2)CC1)c1ccccc1.O=C(O)C(=O)O`, for which, in assay [2], the Ratio is 100. The figures for the Ki in assay [3] and in assay [4] were 1610 nM and 16 nM, respectively.
On to `Cl.NCCn1c(=O)[nH]c2ccccc2c1=O`, for which the Ki in assay [3] and in assay [4] was above 10000 nM throughout.
For the compound `O=C(c1ccccc1)C1CCNCC1`, the Ratio in assay [2] is above 3. Also, the inhibition constant Ki in assay [3] was above 10000 nM; in assay [4], 3320 nM.
As for `CN1CCN(C(=O)c2ccccc2)CC1`, the Ki in assay [3] and in assay [4] was above 10000 nM in each case.
Consider `Cl.O=C(CCCN1CCC(C(=O)c2ccc(F)cc2)CC1)c1ccccc1`, for which the Ratio in assay [2] came to 50. Moreover, the Ki came to 350 nM in assay [3] and 6.5 nM in assay [4].

What is called IC50 is the concentration needed to halve the response being measured. Higher therefore signals a need for much substance. In general, Ki refers to a dissociation constant, usually derived from enzyme kinetics or from competition with a known ligand.
